Data as given in ChEMBL document CHEMBL1153285, “Synthesis and SAR of piperazinyl-N-phenylbenzamides as inhibitors of hepatitis C virus RNA replication in cell culture” (Bioorg Med Chem Lett, 2009).
Active and inactive are the calls of the source. The rule behind the calls is not given here.

system: Hepacivirus hominis; assay: Inhibition of ATPase activity of HCV NS3/4A protease up to 10 uM; conditions: not given
How it was run: (§1)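 Cell-free assays used purified protein, either the full-length NS3-4A complex or the separate protease and helicase domains. Compound was tested at concentrations up to 10 µM.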

Row | Activity | Compound
1 | inactive | CC(C)(C)OC(=O)N1CCN(c2ccc(C(=O)Nc3ccc(O)cc3)cc2)CC1

system: Hepacivirus hominis; assay: Inhibition of HCV NS5B deltaC21 polymerase; conditions: not given
How it was run: (§2)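 Cell-free polymerase assays used purified NS5B in its ΔC55 and ΔC21 truncated forms.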

Row | Activity | Compound
2 | inactive | CC(C)(C)OC(=O)N1CCN(c2ccc(C(=O)Nc3ccc(O)cc3)cc2)CC1

system: Hepatitis C virus; assay: Antiviral activity against HCV infected in human HUH7 cells assessed as inhibition of viral subgenomic RNA replication in presence of 10% fetal calf serum; assay type: functional, organism-based, Hepacivirus hominis; conditions: Huh-7
How it was run: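 Replication of subgenomic HCV RNA was measured in HUH-7 replicon cells using a modified Bartenschlager procedure. Results are reported as EC50 in µM.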

Row | EC50 | Compound
3 | 5.6 µM | CC(C)(C)OC(=O)N1CCN(c2ccc(C(=O)Nc3ccc(C#N)cc3)cc2)CC1
4 | > 10 µM | CC(C)(C)OC(=O)N1CCN(c2cccc(C(=O)Nc3ccc(O)cc3)c2)CC1
5 | 1.7 µM | CC(C)(C)OC(=O)N1CCC(c2ccc(C(=O)Nc3ccc(O)cc3)cc2)CC1
6 | 0.78 µM | CC(C)(C)C(=O)N1CCN(c2ccc(C(=O)Nc3ccc(O)cc3)cc2)CC1
7 | > 10 µM | CC(C)(C)OC(=O)N1CCN(c2ccc(C(=O)N[C@H]3CC[C@H](O)CC3)cc2)CC1
8 | > 10 µM | CC(C)(C)OC(=O)N1CCN(c2ccc(C(=O)Nc3ccccc3)cc2)CC1
9 | > 10 µM | CC(C)(C)OC(=O)N1CCN(c2ccc(C(=O)Nc3cc[n+]([O-])cc3)cc2)CC1
10 | 9.6 µM | CCOC(=O)N1CCN(c2ccc(C(=O)Nc3ccc(O)cc3)cc2)CC1
11 | > 10 µM | CN(C)c1ccc(NC(=O)c2ccc(N3CCN(C(=O)OC(C)(C)C)CC3)cc2)cc1
12 | > 10 µM | CN(CCNC(=O)OC(C)(C)C)c1ccc(C(=O)Nc2ccc(O)cc2)cc1
13 | 0.69 µM | CC(C)(C)OC(=O)N1CCN(c2ccc(C(=O)Nc3ccc(C(=O)c4ccccc4)cc3)cc2)CC1
14 | > 10 µM | CN(C(=O)c1ccc(N2CCN(C(=O)OC(C)(C)C)CC2)cc1)c1ccc(O)cc1
15 | 0.55 µM | O=C(Nc1ccc(O)cc1)c1ccc(N2CCN(C(=O)OCc3ccccc3)CC2)cc1
16 | 0.58 µM | CC(C)(C)OC(=O)N1CCN(c2ccc(C(=O)Nc3cccc(Br)c3)cc2)CC1
17 | > 10 µM | CC(=O)Nc1ccc(NC(=O)c2ccc(N3CCN(C(=O)OC(C)(C)C)CC3)cc2)cc1
18 | 19.6 µM | O=C(Nc1ccc(O)cc1)c1ccc(N2CCN(C(=O)Nc3ccccc3)CC2)cc1
19 | 1.6 µM | CC(C)(C)OC(=O)C1CCN(c2ccc(C(=O)Nc3ccc(O)cc3)cc2)CC1
20 | 0.47 µM | CC(C)(C)NC(=O)N1CCN(c2ccc(C(=O)Nc3ccc(O)cc3)cc2)CC1
21 | 0.14 µM | CC(C)(C)OC(=O)N1CCN(c2ccc(C(=O)Nc3ccc(/C=C/c4ccc(O)cc4)cc3)cc2)CC1
22 | > 10 µM | CC(C)(C)OC(=O)N1CCN(c2ccc(C(=O)Nc3ccc(F)cc3)cc2)CC1
23 | 2.7 µM | O=C(Nc1ccc(O)cc1)c1ccc(N2CCN(C(=O)NCc3ccccc3)CC2)cc1
24 | 0.16 µM | CC(C)(C)OC(=O)N1CCN(c2ccc(C(=O)Nc3ccc(O)cc3)cc2)CC1
25 | 4.1 µM | O=C(Nc1ccc(O)cc1)c1ccc(N2CCN(C(=O)Oc3ccccc3)CC2)cc1

system: Hepacivirus hominis; assay: Inhibition of HCV NS5B deltaC55 polymerase; conditions: not given; how it was run: as §2

Row | Activity | Compound
26 | inactive | CC(C)(C)OC(=O)N1CCN(c2ccc(C(=O)Nc3ccc(O)cc3)cc2)CC1

system: Hepacivirus hominis; assay: Inhibition of helicase activity of HCV NS3/4A protease up to 10 uM; conditions: not given; how it was run: as §1

Row | Activity | Compound
27 | inactive | CC(C)(C)OC(=O)N1CCN(c2ccc(C(=O)Nc3ccc(O)cc3)cc2)CC1
